Screening data from PubChem.
A selection: hits, their analogues and other compounds. The true share with any hit is near 2.9%.
ADAM10 inh: human ADAM10 inhibitors, primary screen, biochemical, QFRET, HTS | inhibition, % at 7 µM | Disintegrin and metalloproteinase domain-containing protein 10 (Homo sapiens), O14672 | AID 720582, 2013 | recombinant ADAM10, EDANS/DABCYL FRET peptide cleavage, 3 h | actives 0.62% (n = 370,000);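 active means inhibition above a per-campaign cutoff equal to the mean of compounds falling between control-based bounds plus 3 SD, cut at about 20% in these data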
Target sequence (O14672 214-748 limits assumed): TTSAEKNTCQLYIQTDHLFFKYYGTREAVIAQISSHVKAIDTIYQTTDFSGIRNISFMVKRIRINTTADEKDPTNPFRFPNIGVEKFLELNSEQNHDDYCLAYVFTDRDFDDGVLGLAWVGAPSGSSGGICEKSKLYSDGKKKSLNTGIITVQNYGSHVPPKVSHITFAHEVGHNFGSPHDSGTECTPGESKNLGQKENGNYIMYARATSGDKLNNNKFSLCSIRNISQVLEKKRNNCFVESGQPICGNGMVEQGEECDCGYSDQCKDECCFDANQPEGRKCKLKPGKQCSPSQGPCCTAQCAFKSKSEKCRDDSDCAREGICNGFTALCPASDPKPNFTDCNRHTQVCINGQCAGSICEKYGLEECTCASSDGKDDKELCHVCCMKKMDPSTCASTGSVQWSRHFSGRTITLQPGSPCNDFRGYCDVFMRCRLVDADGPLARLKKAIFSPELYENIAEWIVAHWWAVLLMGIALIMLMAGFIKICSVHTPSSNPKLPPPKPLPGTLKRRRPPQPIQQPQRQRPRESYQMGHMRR
NRP1-CendR mod: modulators of CendR peptide binding to NRP-1, primary screen, biochemical, fluorescence polarization, uHTS | Neuropilin-1 (Homo sapiens), O14786 | FAM-RPARPAR peptide binding to NRP-1 | inhibition, % at 25 µM | actives 0.85% (n = 360,000);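 active means inhibition or corrected inhibition above about 18%, plus a signal ratio from 0.5 to 1.5, limit read from the data, passing the limit was not always enough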
ADAM17 inh: ADAM17 inhibitors, primary screen, biochemical, QFRET; actives 0.83% (n = 370,000); AID 720648, 2013; recombinant ADAM17, EDANS/DABCYL FRET peptide cleavage; inhibition, % at 6.95 µM; Disintegrin and metalloproteinase domain-containing protein 17 (Homo sapiens), P78536;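 active means inhibition above the mean of compounds lying between control limits plus 3 SD, set per campaign, cut at about 8.5% in these data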
Arrestin-AP2 inh: inhibitors of beta-arrestin/AP2 binding, primary screen, biochemical, GPCR trafficking, flow cytometry | beta-arrestin 1 C-terminal peptide binding to AP2 beta2-adaptin appendage (human) | FITC-arrestin peptide / GST-AP2 beads; AP2 beta2 appendage carries R879A mutation | inhibition, % at 10 µM | actives 0.31% (n = 340,000);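 active means inhibition above a set limit, near 3 SD of compounds lacking own fluorescence, cut at about 54% in these data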
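test system = AP2 appendage R879A on GSH beads | buffer or medium = PBS plus Tween 20 (0.05%) and BSA (0.1%) | incubation = 12 min plus 1 h, RT | detection = bead flow cytometry, FITC channel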
CaV13 ICDI inh: Disruptors of the CACNA1D IQ motif to Ca2+-dependent inactivation inhibitor domain association, primary screening, Förster resonance energy transfer in intact living … | actives 0.098% (n = 340,000) | AID 743397 | HEK cells, CFP/YFP FRET ICDI-IQ, plate reader, 10 min; percent FRET-ratio fall versus neutral wells | inhibition, % at 12.3 µM;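 active means mean replicate inhibition of at least 30% and at least 1% of replicates passing that level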
FAS TE block: FAS thioesterase domain inhibitors, primary screen, biochemical, fluorescence intensity, uHTS; Fatty acid synthase (Homo sapiens), P49327; inhibition, % at 15 µM; AID 602261, 2012; recombinant FAS-TE, OMFH fluorogenic substrate, fluorescence endpoint; actives 0.67% (n = 360,000);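 active means compounds whose normalised, plate-corrected inhibition of enzyme fluorescence in the single-dose primary screen is 50% or more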
Arr AP2 CP1: inhibitors of arrestin peptide binding to AP2, confirmation, biochemical, cherry pick 1, flow cytometry beads; shares compounds with Arrestin-AP2 inh; GST-AP2 beads, FITC arrestin peptide binding; GST-fused beta2-adaptin appendage, R879A mutant; inhibition, % at 10 µM; actives 2% (n = 1,300); AID 504908, 2011;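 active means inhibition above a set limit, roughly 3 SD of non-fluorescent compound noise, cut at about 38% in these data; inactive means inhibition at or below that limit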;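 further: loss of bead fluorescence from 50 nM FITC arrestin peptide bound to appendage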
GST GSH counter: GST-fluorescein capture on glutathione beads, confirmation, artefact control for arrestin-AP2 inhibitor project, biochemical, cherry pick 1, flow cytometry; shares compounds with Arrestin-AP2 inh; inhibition, % at 10 µM; actives 2% (n = 1,300); GST-fluorescein binding to GSH beads, fluorescence, counter-screen;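 active means inhibition above 50%, about 3 SD of the inhibition seen with non-fluorescent compounds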;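 further: fluorescein maleimide labelled GST captured on 4 micron glutathione beads; higher means more loss of bead fluorescence from quenching or blocked binding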
Large screens that a line does not name were inactive (follow-up assays come after a bar, where shown).

CCn1c(=O)n(CC(=O)Nc2ccc(F)cc2)c(=O)c2ccccc21	none | Arr AP2 CP1 inactive | GST GSH counter inactive
COc1ccc(NC(=O)Nc2cc(C)ccn2)cc1	none
COc1ccc(NC(=O)/C(C#N)=C\C=C\c2ccco2)cc1	Arrestin-AP2 inh 71.6 | Arr AP2 CP1 inactive | GST GSH counter inactive
O=C1C(Cl)=C(NC(=O)c2ccccc2)C(=O)C(Cl)=C1NC(=O)c1ccccc1	Arrestin-AP2 inh 58.1 | Arr AP2 CP1 75.0 | GST GSH counter inactive
O=C1CC(c2ccco2)CC2=C1C1c3ccccc3C(=O)N1c1ccccc1N2 (stereo not given)	Arrestin-AP2 inh 98.6 | Arr AP2 CP1 inactive | GST GSH counter inactive
O=C(N/N=C/c1cccn1-c1ccccc1)c1ccncc1	Arrestin-AP2 inh 58 | Arr AP2 CP1 inactive | GST GSH counter inactive
O=C(Nc1ccc(Cl)c(S(=O)(=O)N2CCCCC2)c1)c1ccncc1	none
O=C(O)c1cccc(NS(=O)(=O)c2ccc(C3CCCCC3)cc2)c1	none (no result: ADAM10 inh, ADAM17 inh, CaV13 ICDI inh)
CC(Oc1cccc(Cl)c1)C(=O)Nc1cc(S(=O)(=O)N2CCOCC2)ccc1N1CCCC1 (stereo not given)	Arrestin-AP2 inh 62 | Arr AP2 CP1 inactive | GST GSH counter inactive
CCn1c(C)nc2cc(C(=O)NNC(=O)Nc3cccc(Cl)c3)ccc21	none
Oc1ccccc1C=Nn1c(-c2ccccc2F)n[nH]c1=S	none (no result: NRP1-CendR mod, Arrestin-AP2 inh, CaV13 ICDI inh, FAS TE block)
Nc1ccc(CCc2nc3ccccc3o2)cc1	none
COc1ccc2c(c1)[C@H]1[C@H](CO2)[C@H](c2ccccc2)[C@]2(C)C(=O)Nc3ccc(Br)cc3C(=O)N12	none
CCCC1CCC2(CC1)CCC2OC(=S)Nc1cccc(I)c1 (stereo not given)	none (no result: NRP1-CendR mod, Arrestin-AP2 inh, CaV13 ICDI inh, FAS TE block)
CCCCNS(=O)(=O)CC1NCc2cc(OC)ccc21 (stereo not given)	none (no result: NRP1-CendR mod, Arrestin-AP2 inh, CaV13 ICDI inh, FAS TE block)
CCc1ccc(NC(=O)C2CCN(S(=O)(=O)c3c(C)noc3/C=C/N(C)C)CC2)cc1	Arrestin-AP2 inh 54.7 | Arr AP2 CP1 inactive | GST GSH counter inactive
O=C(c1cc(C2CCCCN2C(=O)CCCc2ccccc2)on1)N1CCOCC1 (stereo not given)	none (no result: Arrestin-AP2 inh)
COC(=O)C1=C(C)N(Cc2ccccc2)C(=NCCc2ccccn2)N[C@H]1c1cccc(C(F)(F)F)c1	none
COc1ccc(F)cc1C(=O)C1CCCN(Cc2cn(C)c3ccccc23)C1 (stereo not given)	Arrestin-AP2 inh 54.5 | Arr AP2 CP1 inactive | GST GSH counter inactive
Cc1ccc(Cc2ccc(C(=O)NNC(N)=S)o2)cc1	Arrestin-AP2 inh 58.8 | Arr AP2 CP1 inactive | GST GSH counter inactive
C=CCN1[C@H](C#N)[C@@H](c2ccc(C#Cc3cccnc3)cc2)[C@H]1CO	none (no result: NRP1-CendR mod, Arrestin-AP2 inh, CaV13 ICDI inh, FAS TE block)
O=C1OC(Nc2nc(-c3ccc(F)cc3)cs2)c2ccccc21 (stereo not given)	none
Cc1ccc(-n2c(SCC(=O)Nc3ccccc3-c3ccccc3)nnc2-c2ccccn2)cc1	none (no result: NRP1-CendR mod, Arrestin-AP2 inh, CaV13 ICDI inh, FAS TE block)
COc1ccccc1/C=C1/SC(=O)N(CCC(=O)Nc2ccc(S(=O)(=O)Nc3nccs3)cc2)C1=O	Arrestin-AP2 inh 60.7 | Arr AP2 CP1 inactive | GST GSH counter inactive
Cc1ccc(-c2nnn(CC(=O)N(c3ccccc3)C(C(=O)NCC3CCCO3)c3ccc(F)cc3)n2)o1 (stereo not given)	Arrestin-AP2 inh 66 | Arr AP2 CP1 inactive | GST GSH counter inactive
N#CCCN(CCC#N)S(=O)(=O)c1ccc(C(=O)Nc2nnc(C3=COCCO3)o2)cc1	none
COc1ccc(CN(C)C(=O)c2cc(S(=O)(=O)N3CCOCC3)ccc2N2CCCC2)cc1	none | Arr AP2 CP1 inactive | GST GSH counter inactive
COc1ccc(CC(=O)N2CCC3(CC2)NCCc2[nH]cnc23)cc1	none
O=C(CN1CCCCC1)N1CCc2ccccc21	none
CC(C)(C)NC(=O)C(c1cccs1)N(C(=O)c1csnn1)c1cccc(F)c1 (stereo not given)	none
CCC(=O)NC(c1ccc([N+](=O)[O-])cc1)c1c(O)ccc2ccccc12 (stereo not given)	none
Cc1ccc(S(=O)(=O)N2CCCC2c2cccc3[nH]cc(C)c23)cc1 (stereo not given)	none (no result: NRP1-CendR mod, Arrestin-AP2 inh, CaV13 ICDI inh, FAS TE block)
COC(=O)c1cc(NC(=O)CN(c2ccccc2OC)S(=O)(=O)c2ccccc2)ccc1Cl	none (no result: CaV13 ICDI inh)
CCOC(=O)[C@H]1[C@H]2COc3ccccc3[C@@H]2N2C(=O)c3ccc(Cl)cc3NC(=O)[C@@]12C	none
Cc1cc(C)n(CCNC(=O)[C@@H](Cc2ccccc2)NC(=O)[C@H]2O[C@@H](n3ccc(=O)[nH]c3=O)[C@H](O)[C@@H]2O)n1	none (no result: NRP1-CendR mod, Arrestin-AP2 inh, CaV13 ICDI inh, FAS TE block)
CC(C)C(=O)N1CC[C@H]2[C@H](CCCN2Cc2ccccc2)C1	none (no result: NRP1-CendR mod, Arrestin-AP2 inh, CaV13 ICDI inh, FAS TE block)
CC1=C(C(=O)N(C(C)C)C(C)C)CC(CC(=O)NCCN2CCOCC2)C(=O)N1Cc1ccc(F)cc1 (stereo not given)	none (no result: Arrestin-AP2 inh)
COc1ccc(C(=O)C2CCCN(C(=O)C3=CCCC3)C2)cc1OC (stereo not given)	Arrestin-AP2 inh 59.4 | Arr AP2 CP1 inactive
COc1cccc(C(=O)N2CCC[C@@H]2C(=O)N2CCC[C@@H]2C(=O)NCc2ccccc2)c1	none (no result: NRP1-CendR mod, Arrestin-AP2 inh, FAS TE block)
COC(=O)c1ccc(CNC(=O)C(C)N=C2NS(=O)(=O)c3ccccc32)cc1 (stereo not given)	none
O=[N+]([O-])c1ccc(NC2CCCC2)cc1	none
Cc1cc(C)n2nc(N)c(N=Nc3cccc(Cl)c3)c2n1	Arrestin-AP2 inh 99 | Arr AP2 CP1 inactive | GST GSH counter 62
O=C(CC(=O)N1CCOCC1)N1CCOCC1	none
Cc1ccc(SCC(=O)NC(=O)NC2CCCC2)c(C)c1	Arrestin-AP2 inh 64 | Arr AP2 CP1 inactive | GST GSH counter inactive
